Rows were chosen to be rich in hits. Some 4% of all compounds tested hit in one or more screens of this group.
TAAR1 ag = human TAAR1 agonism; Q96RJ0; 360,000 compounds, 0.99% hits; AID 624467; activation, % at 3 µM; CHO RD-HGA16 TAAR1, Fluo-8 calcium fluorescence; vehicle wells 0%, saturating PEA agonist 100%;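 active = activation above the mean activation of all test compounds in the run plus 3 SD, cut at about 38% in these data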
Target sequence (Q96RJ0 whole entry, looked up): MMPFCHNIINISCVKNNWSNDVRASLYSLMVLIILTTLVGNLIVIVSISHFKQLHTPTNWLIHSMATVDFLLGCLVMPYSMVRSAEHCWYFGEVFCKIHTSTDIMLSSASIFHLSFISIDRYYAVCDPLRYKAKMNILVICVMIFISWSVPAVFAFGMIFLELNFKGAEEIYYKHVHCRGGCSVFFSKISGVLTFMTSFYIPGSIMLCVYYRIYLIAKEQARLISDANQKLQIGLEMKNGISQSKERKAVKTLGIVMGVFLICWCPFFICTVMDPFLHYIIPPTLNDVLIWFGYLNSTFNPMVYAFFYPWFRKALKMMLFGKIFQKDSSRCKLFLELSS
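Repeats: no replicates (n 1) | Material: CHO-derived RD-HGA16 cells with stable Gα16 and human TAAR1 | Technique: Kinetic Fluo-8 calcium fluorescence | Schedule: 17-24 h seeding, 75 min 37 °C dye, 30 min RT | Evaluation: % activation from peak over basal fluorescence ratio, DMSO-to-PEA scaled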
NTR1 ag = activates human neurotensin receptor 1; NTR1-U2OS beta-arrestin-GFP spot imaging, agonist mode; activation, % at 20 µM; 330,000 compounds, 0.17% hits;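 active = activation at or above 40% of the spot to cytoplasm intensity ratio, with at least 20 cells analyzed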;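 also: 0% = DMSO without peptide and 100% = 100 nM NTR1 peptide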
TAAR1 antagonist = antagonists of human TAAR1; inhibition, % at 3 µM; 360,000 compounds, 1.5% hits; CHO RD-HGA16 TAAR1, Fluo-8 calcium fluorescence, antagonist;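 active = inhibition above a per-plate cutoff, the mean inhibition of test compounds on that plate plus 3 SD, cut at about 49% in these data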;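 also: 0% = DMSO plus EC80 beta-PEA response and 100% = DMSO alone without agonist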
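test system = CHO RD-HGA16 cells bearing hTAAR1 | replication = singlicate | controls = DMSO-only wells and EC80 β-PEA-stimulated wells | reagent = EC80 β-phenethylamine stimulus | read-out basis = percent inhibition of PEA-evoked calcium signal, max/basal emission ratio | schedule = seeding 17-24 h prior, 75-min 37 °C, 30-min RT dye loading | signal = kinetic Fluo-8 calcium fluorescence measurement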
OX1R antag-1 = blocks the human orexin 1 receptor; CHO/OX1R cells, Fluo-8 calcium fluorescence, orexin A; inhibition, % at 5 µM; 330,000 compounds, 0.43% hits;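 active = inhibition above its plate's threshold, mean inhibition of all tested compounds on the plate plus 3 SD, cut at about 37% in these data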;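 also: 0% = orexin A challenge wells and 100% = SB-334867-A antagonist wells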
CHO parental Ca = signal in parental CHO cells, OX1R antagonist counter-screen | parental CHO-K1, ATP-induced calcium, Fluo-8 fluorescence | inhibition, % at 5.6 µM | 330,000 compounds, 0.63% hits | AID 463079;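 active = inhibition above that plate's mean sample inhibition plus 3 SD, cut at about 26% in these data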;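 also: 0% = ATP-challenged DMSO wells and 100% = DMSO wells without ATP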
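test system = CHO parental line | reagent = ATP stimulus | measured by = intracellular calcium via Fluo-8 no-wash fluorescent dye | control set = ATP and no-ATP DMSO wells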
OX1R antag-2 = blocks the human orexin 1 receptor; O43613; OX1R-expressing cells, FRET antagonist read-out; inhibition, % at 6.6 µM; 330,000 compounds, 1.8% hits; AID 485270; in the data active = inhibition mostly above about 38%, no sharp cut-off; inactive = mostly below about 40%;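 also: 0% = agonist challenge alone and 100% = reference antagonist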
nonsel antag count = nonselective antagonism, TAAR1 counter-screen | shares compounds with TAAR1 antagonist | counterscreen cell line, calcium fluorescence, antagonist mode | inhibition, % at 3 µM | 2,400 compounds, 77% hits | AID 651780; in the data active = inhibition above about 22%;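 also: CHO-Ga16 host cells stimulated with ATP at an EC80 level; 0% = agonist EC80 plus vehicle and 100% = vehicle without agonist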
TAAR1 antag conf = confirmation of human TAAR1 antagonists; shares compounds with TAAR1 antagonist; TAAR1-expressing cells, fluorescence antagonist read-out; 2,400 compounds, 40% hits; inhibition, % at 3 µM; in the data active = inhibition above about 49%;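 also: CHO-Ga16 host cells challenged with agonist PEA near its EC80; 0% = agonist at EC80 plus vehicle and 100% = vehicle with no agonist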
Ga16 ag counter = nonselective Ga16 agonism, counter-screen; Ga16-expressing cells, calcium fluorescence, agonist counterscreen; activation, % at 3 µM; shares compounds with TAAR1 antagonist; 2,400 compounds, 18% hits; in the data active = activation above about 12%;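 also: 0% = vehicle wells and 100% = saturating stimulus response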
TAAR1 ag count = TAAR1 agonism, antagonist counter-screen; AID 651955; shares compounds with TAAR1 antagonist; hTAAR1 cell line, fluorescence activation, agonist mode; activation, % at 3 µM; 2,400 compounds, 2% hits; in the data active = activation above about 37%;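 also: CHO cells stably expressing TAAR1 with calcium dye readout; 0% = DMSO vehicle and 100% = full agonist response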
Active calls of the source: *; / = no result given.

SMILES	TAAR1 ag	NTR1 ag	TAAR1 antagonist	OX1R antag-1	CHO parental Ca	OX1R antag-2	nonsel antag count	TAAR1 antag conf	Ga16 ag counter	TAAR1 ag count
COc1ccc(C(=O)Nc2cccc(NC(=O)c3ccc(OC)c(OC)c3)n2)cc1OC	25	1	62*	-14	-5	14	35*	55*	10	7
CCN(Cc1ccccc1)S(=O)(=O)c1cc(C(=O)OC)n(C)c1	0	0	17	-1	-6	15	/	/	/	/
Cc1ccc(C23CC4CC(CC(C(=O)NC(C(=O)O)C(C)C)(C4)C2)C3)cc1 (stereo unspecified)	1	0	-15	9	-11	15	/	/	/	/
CCN(CC)CCCn1c2c(c(SCC(=O)Nc3ccc4c(c3)OCO4)nc1=O)CCC2	5	1	-15	-17	-21	16	/	/	/	/
CCCn1c(/C=C/c2ccccc2)nc2ccccc21	3	4	1	-34	-30	13	/	/	/	/
Cc1sc2ncnc(N3CCC(C(=O)Nc4cc(S(C)(=O)=O)ccc4Cl)CC3)c2c1C	14	-1	61*	-20	-16	20	26*	38	8	4
CCOc1ccc(C(C(=O)NCC2CCCO2)N(Cc2ccccc2)C(=O)c2snc(C(N)=O)c2N)cc1 (stereo unspecified)	21	3	57*	-23	-12	16	35*	57*	12*	18
COc1ccc2c(c1OC)C(=O)N1c3ccccc3C(=O)N(c3ccccc3)C21 (stereo unspecified)	22	1	63*	-24	-22	18	32*	51*	12*	11
CCc1cccc(NC(=O)CCC(=O)N2CCSc3ccccc32)c1	8	-3	60*	3	-4	17	21	40	6	10
COc1ccc(NC(=O)N2CCCC2C(=O)NCCc2ccccc2)cc1 (stereo unspecified)	1	-2	12	/	/	/	/	/	/	/
CC(C)CC(C(=O)OCC(=O)Nc1cccc(Cl)c1)N1C(=O)C2CC=CCC2C1=O (stereo unspecified)	9	1	28	8	-14	25	/	/	/	/
COc1ccc(N2CCN(C(=O)COC(=O)c3oc4ccc(OC)cc4c3C)CC2)cc1	14	2	69*	-7	18	9	42*	57*	11	9
CC12CCC3C(CCC4CC(O)CCC43C)C1CC(O)C2 (stereo unspecified)	20	/	79*	/	/	/	35*	56*	12*	10
COC(=O)c1ccc(NC(=O)c2cccc(N3C(=O)C4C5C=CC(C6CC56)C4C3=O)c2)cc1 (stereo unspecified)	13	9	65*	-23	-6	18	58*	75*	15*	12
CNC(=O)c1[nH]cnc1C(=O)Nc1ccc(OC)cc1	12	0	0	-4	-15	9	/	/	/	/
CCc1ccc(NC(=O)CCC(=O)N2CCSc3ccccc32)cc1	6	-3	59*	-24	2	17	25*	40	6	4
O=C(NCC(=O)N(Cc1cccs1)C(C(=O)NC1CCCC1)c1ccncc1)c1ccco1 (stereo unspecified)	5	-1	-9	-14	-15	15	/	/	/	/
CSCCC(NC(=O)OCc1ccccc1)C(=O)NC(Cc1c[nH]c2ccccc12)C(=O)O (stereo unspecified)	1	/	-28	/	/	/	/	/	/	/
COc1ccnc(Oc2ccc(F)cc2)c1C(=O)N/C=N/OCc1ccc(Cl)cc1Cl	35	9	63*	-9	-10	9	29*	57*	13*	22
O=C(CNC(=O)c1nc[nH]c1C(=O)NCC(=O)OCc1ccccc1)OCc1ccccc1	16	8	69*	-8	-22	17	37*	56*	10	10
CC1CCc2c(sc(NC(=O)CSc3ncn[nH]3)c2C#N)C1 (stereo unspecified)	9	2	4	-12	-17	1	/	/	/	/
COC(=O)C1=C(C)N(Cc2ccccc2C(F)(F)F)C(=NCc2ccc(C(F)(F)F)cc2)NC1CCc1ccccc1 (stereo unspecified)	1	/	-9	/	/	/	/	/	/	/
CCC(=O)N1CCN(c2ccc(Cl)cc2NC(=O)c2ccc([N+](=O)[O-])o2)CC1	7	4	24	-35	-22	28	/	/	/	/
COCCN1Cc2cc(C(=O)OC)c3c(c2C1=O)c1cc(F)ccc1n3S(=O)(=O)c1cccc(C)c1	5	/	-30	/	/	/	/	/	/	/
CN(C(=O)COC(=O)c1c2c(nc3ccccc13)/C(=C/c1cccc([N+](=O)[O-])c1)CCC2)C1CCS(=O)(=O)C1 (stereo unspecified)	3	2	13	8	13	14	/	/	/	/
SMILES	TAAR1 ag	NTR1 ag	TAAR1 antagonist	OX1R antag-1	CHO parental Ca	OX1R antag-2	nonsel antag count	TAAR1 antag conf	Ga16 ag counter	TAAR1 ag count
COc1ccc2oc(C(=O)OCC(=O)N(C)c3c(N)n(Cc4ccccc4)c(=O)[nH]c3=O)c(C)c2c1	2	0	-7	-25	-16	-1	/	/	/	/
C[C@H](CO)N1C[C@H](C)[C@@H](CN(C)Cc2ccccc2)Oc2c(NC(=O)Cc3ccccc3)cccc2C1=O	22	4	68*	-15	-11	11	26*	44	8	15
CC(NC(=O)C1CC1)c1ccc(-c2ccccc2)cc1 (stereo unspecified)	4	0	0	-7	-7	5	/	/	/	/
COc1cccc(NC(=O)C(=O)NCCC2CCCCN2S(=O)(=O)c2ccccc2)c1 (stereo unspecified)	4	1	12	-7	-24	35	/	/	/	/
CCOC(=O)CN1C(=O)[C@]2(OCCC=C[C@H]2C)c2c(Br)cccc21	6	/	29	/	/	/	/	/	/	/
O=C(NCc1ccco1)c1cccc(Nc2nc3ccc(Br)cc3[nH]2)c1	18	10	56*	-22	-26	19	24*	27	5	12
COc1ccc(C(C)=O)c(Oc2nc(CN3CCOCC3)nc3scc(-c4cccs4)c23)c1	0	0	9	-28	-5	10	/	/	/	/
CCOc1ccc(Br)cc1S(=O)(=O)Nc1cccc(S(=O)(=O)N2CCOCC2)c1	17	/	1	/	/	/	/	/	/	/
Nc1ccn([C@@H]2O[C@H](C(=O)N[C@H](Cc3ccccc3)C(=O)NCc3cccc4c3OCO4)[C@@H](O)[C@H]2O)c(=O)n1	0	/	5	/	/	/	/	/	/	/
Cc1cccc(-c2c3c(=O)n(C)c(=O)n(C)c3cn2C(C)C)c1	1	6	13	-17	-22	19	/	/	/	/
N#Cc1cc(NC(=O)c2ccc(Cl)cc2)ccc1Sc1ccccc1	6	/	73*	/	/	/	35*	48	9	2

Screens (PubChem)
